Assay results: paper PMC3583859 (RNA Biology, 2012)
One block for each molecule: values may come before it.

Key:
[1] = biological target: T1, YchF (YchFE.coli) (Escherichia coli, UniProt P0ABU2); assay: equilibrium titration, intrinsic tryptophan fluorescence; format: binding
T1 sequence (P0ABU2 1-363): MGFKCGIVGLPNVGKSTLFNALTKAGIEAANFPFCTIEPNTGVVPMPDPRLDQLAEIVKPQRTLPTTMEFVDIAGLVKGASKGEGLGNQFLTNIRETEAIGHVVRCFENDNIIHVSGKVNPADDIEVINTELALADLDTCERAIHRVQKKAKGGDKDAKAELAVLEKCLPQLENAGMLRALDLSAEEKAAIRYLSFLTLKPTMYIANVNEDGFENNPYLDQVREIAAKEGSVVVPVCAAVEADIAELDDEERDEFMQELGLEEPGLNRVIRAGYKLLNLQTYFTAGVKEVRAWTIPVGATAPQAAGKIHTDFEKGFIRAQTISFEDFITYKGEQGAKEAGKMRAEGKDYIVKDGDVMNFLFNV
In short: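 Purified E. coli YchF in TAKM7 (50 mM Tris-Cl 7.5, 70 mM NH4Cl, 30 mM KCl, 7 mM MgCl2) titrated with nucleotides. Intrinsic fluorescence recorded in a stirred quartz cuvette: excitation 280 nm (2 nm slit), emission 295–400 nm in 1 nm steps (5 nm slits). With triphosphates, scans started immediately without equilibration. Spectra corrected against nucleotide titration into buffer alone.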

[2] = biological target: 70S ribosome from E. coli, purified (E. coli); assay: co-sedimentation

Molecule: Nc1ncnc2c1ncn2[C@@H]1O[C@H](COP(=O)(O)OP(=O)(O)NP(=O)(O)O)[C@@H](O)[C@H]1O [ADPNP]
- Kd [1]: 9 ± 8 µM

Molecule: Nc1nc2c(ncn2[C@@H]2O[C@H](COP(=O)(O)OP(=O)(O)OP(=O)(O)O)[C@@H](O)[C@H]2O)c(=O)[nH]1 [GTP]
- Kd [1]: 206 ± 5 µM

B1: N-terminally His-tagged YchF from Escherichia coli (enzyme)
chain: T1 sequence (P0ABU2 1-363)
- Kd [2]: 3.3 µM
- stoichiometry N [2]: 0.3 YchF per 70S

Continued by falling Kd [1], values first:

- Kd [1]: 151 ± 38 µM
Molecule: Nc1nc2c(ncn2[C@@H]2O[C@H](COP(=O)(O)OP(=O)(O)O)[C@@H](O)[C@H]2O)c(=O)[nH]1 [GDP]

- Kd [1]: 14 ± 5 µM
Molecule: Nc1ncnc2c1ncn2[C@@H]1O[C@H](COP(=O)(O)OP(=O)(O)O)[C@@H](O)[C@H]1O [ADP]
